ChEMBL document CHEMBL1134455, “Synthesis and evaluation of 4-fluoro-8-substituted-2,3,4,5-tetrahydro-1H-2-benzazapines as selective inhibitors of phenylethanolamine N-methyltransferase versus the alpha(2)-adrenoceptor” (J Med Chem, 2001)

Tests used:
[1] = Selectivity ratio (alpha2/PNMT)
[2] = target: T1, Phenylethanolamine N-methyltransferase (Bos taurus, UniProt P10938); experiment: Ability to inhibit phenylethanolamine N-methyl-transferase (PNMT)
T1 sequence (P10938 whole entry): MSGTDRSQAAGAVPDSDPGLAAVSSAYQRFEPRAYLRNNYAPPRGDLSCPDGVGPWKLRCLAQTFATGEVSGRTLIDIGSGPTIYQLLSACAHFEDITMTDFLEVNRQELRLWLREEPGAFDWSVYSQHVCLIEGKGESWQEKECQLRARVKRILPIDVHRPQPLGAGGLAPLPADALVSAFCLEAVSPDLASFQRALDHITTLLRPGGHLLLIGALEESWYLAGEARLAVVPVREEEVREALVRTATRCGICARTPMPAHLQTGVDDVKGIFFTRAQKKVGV

[3] = target: T2, Adrenergic receptor alpha-2 (Rattus norvegicus, UniProt P22086+P19328+P22909); experiment: Binding affinity to alpha-2 adrenergic receptor by displacement of [3H]clonidine; format: protein assay
T2 sequence (P22086 whole entry): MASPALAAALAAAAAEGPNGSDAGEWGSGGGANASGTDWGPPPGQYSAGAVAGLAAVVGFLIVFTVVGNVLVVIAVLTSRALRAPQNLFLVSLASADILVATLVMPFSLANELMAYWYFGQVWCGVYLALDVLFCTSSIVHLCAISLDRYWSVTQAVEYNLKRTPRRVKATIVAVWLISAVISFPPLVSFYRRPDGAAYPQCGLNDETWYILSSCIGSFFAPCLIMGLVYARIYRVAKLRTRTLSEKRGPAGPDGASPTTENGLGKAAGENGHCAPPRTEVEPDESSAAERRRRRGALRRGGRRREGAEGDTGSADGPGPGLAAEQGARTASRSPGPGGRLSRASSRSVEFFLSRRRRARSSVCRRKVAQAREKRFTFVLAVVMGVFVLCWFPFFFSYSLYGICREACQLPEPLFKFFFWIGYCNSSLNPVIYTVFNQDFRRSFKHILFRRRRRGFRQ
T2 sequence (P19328 whole entry): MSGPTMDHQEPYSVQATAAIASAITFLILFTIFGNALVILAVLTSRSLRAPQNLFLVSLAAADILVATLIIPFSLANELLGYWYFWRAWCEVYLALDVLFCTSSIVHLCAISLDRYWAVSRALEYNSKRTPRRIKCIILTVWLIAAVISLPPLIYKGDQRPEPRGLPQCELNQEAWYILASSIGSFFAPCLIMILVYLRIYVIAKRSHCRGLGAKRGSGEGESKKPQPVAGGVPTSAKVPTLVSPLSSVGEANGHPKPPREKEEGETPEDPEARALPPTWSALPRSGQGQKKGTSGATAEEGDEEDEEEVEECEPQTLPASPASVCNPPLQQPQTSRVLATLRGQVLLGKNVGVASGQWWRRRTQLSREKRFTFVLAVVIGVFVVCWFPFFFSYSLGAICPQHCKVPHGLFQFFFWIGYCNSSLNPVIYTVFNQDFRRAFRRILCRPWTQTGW
T2 sequence (P22909 whole entry): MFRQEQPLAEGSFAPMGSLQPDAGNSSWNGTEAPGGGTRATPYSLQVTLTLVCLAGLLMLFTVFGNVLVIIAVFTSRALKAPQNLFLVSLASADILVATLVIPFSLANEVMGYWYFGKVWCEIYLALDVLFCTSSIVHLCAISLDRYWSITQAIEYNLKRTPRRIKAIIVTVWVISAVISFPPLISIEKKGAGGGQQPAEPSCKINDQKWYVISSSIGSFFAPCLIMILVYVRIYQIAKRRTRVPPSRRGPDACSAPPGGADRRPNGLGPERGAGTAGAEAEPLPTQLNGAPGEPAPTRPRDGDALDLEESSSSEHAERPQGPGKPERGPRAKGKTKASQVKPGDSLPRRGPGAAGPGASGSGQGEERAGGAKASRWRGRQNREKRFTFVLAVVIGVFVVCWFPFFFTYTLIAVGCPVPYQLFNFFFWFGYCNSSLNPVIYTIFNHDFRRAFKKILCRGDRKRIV
Outline: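 Male Sprague Dawley rat cortex homogenized, washed thrice by centrifugation in 50 mM Tris/HCl pH 7.7. Incubated with [3H]clonidine (final 2.0 nM) and varied inhibitor concentrations, 25 °C 30 min; GF/B filtration, scintillation counting. Nonspecific binding with 2 uM phentolamine. IC50 by log-probit analysis, converted to Ki via Cheng–Prusoff (Hill coefficients near one).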

## O=[N+]([O-])c1ccc2c(c1)CNC(CF)C2 (stereo not given)
[1]
  Selectivity: 140

## N#Cc1ccc2c(c1)CNCC(F)C2 (stereo not given)
[2]
  Ki: 1.3 µM
[3]
  Ki: 100 µM
[1]
  Selectivity: 77

## O=[N+]([O-])c1ccc2c(c1)CNCC(O)C2 (stereo not given)
[2]
  Ki: 5.3 µM
[3]
  Ki: 680 µM
[1]
  Selectivity: 130

## Clc1ccc2c(c1Cl)CNCC2
[1]
  Selectivity: 0.095

## COc1ccc2c3c([nH]c2c1)C=NCC3
[1]
  Selectivity: 4.4

## O=[N+]([O-])c1ccc2c(c1)CNCC(F)C2 (stereo not given)
[2]
  Ki: 0.54 µM
[3]
  Ki: 510 µM
[1]
  Selectivity: 940

## NS(=O)(=O)c1ccc2c(c1)CNC(CO)C2 (stereo not given)
[1]
  Selectivity: 4100

## FCC1Cc2ccc(Br)cc2CN1 (stereo not given)
[1]
  Selectivity: 10

## O=[N+]([O-])c1ccc2c(c1)CNCC2CF (stereo not given)
[2]
  Ki: 2.1 µM
[3]
  Ki: 35 µM
[1]
  Selectivity: 17

## N#Cc1ccc2c(c1)CNC(CF)C2 (stereo not given)
[1]
  Selectivity: 420

## FC1CNCc2ccccc2C1 (stereo not given)
[2]
  Ki: 2 µM
[3]
  Ki: 93 µM
[1]
  Selectivity: 47

## FC1CNCc2cc(Br)ccc2C1 (stereo not given)
[2]
  Ki: 0.39 µM
[3]
  Ki: 49 µM
[1]
  Selectivity: 130

## NS(=O)(=O)c1ccc2c(c1)CNC(CF)C2 (stereo not given)
[1]
  Selectivity: 1000
